Rows were chosen to be rich in hits. Some 3.8% of all compounds tested hit in one or more screens of this group.
HSP90 inh: HSP90 refolding inhibition in rabbit reticulocyte lysate. luciferase refolding luminescence, 3 h. inhibition, % at 5.6 µM. 0.91% of 290,000 active. AID 1789;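 active = inhibition above the screen-wide mean plus 3 SD, computed separately per campaign, cut at about 16% in these data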;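 also: 0% = DMSO wells and 100% = 60 µM geldanamycin wells; inhibitors lower the luminescence because luciferase stays unfolded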
Lipid droplet: modulators of hepatic lipid droplet formation. AML12 mouse hepatocytes, oleate lipid droplets, BODIPY imaging. 0.4% of 240,000 active. inhibition, % at 6.5 µM. AID 1656;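 active = lipid droplet intensity inhibited by at least 50%, with more than 500 cells counted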
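Test system: AML12 mouse liver cells; schedule: overnight exposure; technique: high-content imaging of BODIPY-stained droplets and DAPI nuclei; read-out: % inhibition of corrected integrated BODIPY droplet signal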
HSF1 activator: increases HSF-1 driven luciferase reporter signal | NIH3T3-HGL HSF-1 luciferase reporter, MG132, 8 h; 100% = twice DMSO control signal | 1.7% of 300,000 active | activation, % at 9 µM;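 active = mean replicate activation of at least 50% with a set share of replicates each reaching 50%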;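 also: 0% = median of the neutral control wells and 100% = twice that signal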
HSF1 inh: HSF1 inhibition. NIH3T3-HGL HSE-luciferase, MG132-induced, luminescence 8 h; stronger effect = lower value. activity change, negative = inhibition, % at 7.5 µM (by protocol). 0.77% of 300,000 active;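 active = more than half of replicate wells show activity change below -50%, luminescence cut by over half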;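 also: luciferase reports HSF-1 transcriptional activity via heat shock element; 0% = median of DMSO wells and -100% = zero luminescence signal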
NS3 helicase inh: HCV NS3 helicase inhibition; 0.56% of 290,000 active; inhibition, % at 10.9 µM; AID 1800; NS3 helicase DNA unwinding, Cy5 molecular beacon fluorescence;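 active = inhibition above the mean of all tested compounds plus 3 SD, set per campaign, cut at about 35% in these data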;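 also: 0% = DMSO wells and 100% = thioflavine S control wells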
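assay system = NS3 helicase fragment of HCV | buffer or medium = MOPS pH 6.5, MgCl2, DTT, Tween20, BSA | timing = 60 min unwinding reaction at 25 °C after ATP addition | signal = Cy5 beacon fluorescence read at start and 1 h | read-out basis = % inhibition of unwinding | control set = low DMSO, high thioflavine S at 110 µM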
HSP90 confirm: confirmation of HSP90 inhibitors; AID 1846; rabbit reticulocyte lysate, luciferase refolding luminescence, 3 h; shares compounds with HSP90 inh; inhibition, % at 5.9 µM; 64% of 2,300 active; in the data active = inhibition above about 18%;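 also: 0% = vehicle wells and 100% = reference inhibitor wells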
FLuc counter: firefly luciferase inhibition, HSP90 counter-screen | inhibition, % at 5.9 µM | shares compounds with HSP90 inh | AID 1847 | 48% of 2,300 active | purified native firefly luciferase, luminescence;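 active = inhibition above the mean inhibition of all tested sample wells plus 3 SD, cut at about 10% in these data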;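 also: 0% = DMSO with luciferase and 100% = wells lacking luciferase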
Target sequence (P08659 whole entry, looked up): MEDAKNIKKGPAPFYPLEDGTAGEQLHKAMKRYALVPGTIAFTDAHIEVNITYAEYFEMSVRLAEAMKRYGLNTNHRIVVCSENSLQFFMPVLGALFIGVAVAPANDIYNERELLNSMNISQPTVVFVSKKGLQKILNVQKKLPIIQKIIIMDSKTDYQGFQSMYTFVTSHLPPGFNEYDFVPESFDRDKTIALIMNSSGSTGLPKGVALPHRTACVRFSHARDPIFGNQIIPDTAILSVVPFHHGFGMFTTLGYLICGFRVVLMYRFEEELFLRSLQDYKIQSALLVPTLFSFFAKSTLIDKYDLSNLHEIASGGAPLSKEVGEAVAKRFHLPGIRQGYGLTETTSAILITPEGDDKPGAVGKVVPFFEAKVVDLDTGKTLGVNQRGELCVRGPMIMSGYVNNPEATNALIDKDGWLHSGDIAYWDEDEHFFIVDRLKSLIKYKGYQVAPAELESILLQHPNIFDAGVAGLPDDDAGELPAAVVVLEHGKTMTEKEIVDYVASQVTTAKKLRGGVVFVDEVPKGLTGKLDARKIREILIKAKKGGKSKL
The depositor's hits bear a star; x = not tested or not shown.

SMILES	HSP90 inh	Lipid droplet	HSF1 activator	HSF1 inh	NS3 helicase inh	HSP90 confirm	FLuc counter
Cc1c(C(=O)O)cccc1-n1c(C)cc(C=O)c1C	22.2*	23.3	-12.3	-6.2	4.0	19.4*	4.5
CC1CC(C)CN(C(=O)CCn2c(=O)oc3ccccc32)C1 (centres undefined)	-2.3	-0.1	39.0	13.2	-5.5	x	x
COCCCNC(=O)Cn1c(=O)n(CCCCCC(=O)NCc2ccc3c(c2)OCO3)c(=O)c2sccc21	2.2	-4.2	-44.5	-28.8	-9.3	x	x
COc1ccc(C(=O)Nc2ccccc2)cc1NC(=O)c1cccs1	-5.4	-5.8	12.5	-2.7	1.1	x	x
CC(=O)CSc1ccc(-c2nc3cc(C)c(C)cc3[nH]2)cn1	68.9*	-10.2	-1.9	-1.4	-0.6	91.0*	56.6*
Cc1csc(=O)n1CCC(=O)OCC(=O)N(CC(C)C)c1c(N)n(Cc2ccccc2)c(=O)[nH]c1=O	-3.1	-32.9	15.9	-5.6	12.7	x	x
O=c1c(Cc2ccc(F)cc2)c(O)ccn1CCCN1CCOCC1	-1.7	-1.5	0.7	-4.0	1.5	x	x
COc1ccc(C(=O)Nc2ccccc2C(=O)N/N=C/c2ccncc2)cc1OC	28.9*	8.3	24.1	8.4	-5.4	60.8*	19.1*
CC(C)C(=O)Nc1nc2c(ncn2C2CC(O)C(CO)O2)c(=O)[nH]1 (centres undefined)	34.1*	x	-8.4	-5.0	1.4	4.4	-0.7
COc1ccc(-c2c3c(nc4sc(C(=O)Nc5ccccc5)c(N)c24)CCC3)cc1	-3.7	x	14.0	19.1	1.4	x	x
COc1ccc(Cl)cc1NC(=O)CCCNC(=O)c1ccc(Cl)cc1	-0.6	44.4	6.2	-3.2	-5.7	x	x
CC(=O)Oc1ccc(/C=N/NC2=NS(=O)(=O)c3ccccc32)cc1	0.5	x	10.8	-3.5	34.6	x	x
CC(=O)Oc1ccc(/C=C/c2nc3ccccc3c(=O)o2)cc1	27.6*	6.0	5.2	1.2	-1.5	31.7*	-13.4
N[C@H]1CONC1=O	x	x	-8.5	1.2	x	x	x
CCOC(=O)c1c(NC(=O)C2=COCCO2)sc2c1CCN(C(=O)OC)C2	x	x	-5.2	0.2	x	x	x
O=C(CSc1ccsc1[N+](=O)[O-])N1CCN(c2ccccn2)CC1	3.1	-1.5	30.6	5.3	11.3	x	x
CCCCc1ccc(NC(=O)C(=O)NCCN2CCN(Cc3ccc([N+](=O)[O-])cc3)CC2)cc1	1.0	3.7	2.5	-5.9	19.3	x	x
O=C1NC(=O)C2(CCCCCCCCCCC2)N1	-0.9	-6.4	0.1	-1.6	6.4	x	x
O=C(Nc1ccccc1)Nc1nc(-c2ccccc2)cs1	-0.2	2.3	3.5	-9.0	-12.4	x	x
O=C(O)c1ccc(N/N=C/c2ccc3nccnc3c2)cc1	91.5*	3.0	-84.5	-81.0*	-1.8	92.2*	85.1*
CCOC(=O)/C(=N\Nc1ncnc2ccccc12)c1ccc(OC)cc1	18.1*	-15.3	7.8	6.6	-26.9	23.1*	-27.9
O=C1Nc2ccccc2C12NCCc1c2[nH]c2ccccc12 (centres undefined)	-2.2	-6.6	4.8	2.4	-2.6	x	x
COCCn1c(C)cc(C(=O)COC(=O)C23CC4CC(CC(O)(C4)C2)C3)c1C	34.9*	x	-11.4	-6.0	6.2	46.2*	33.3*
CCN(CC)c1ccc(/C=C(\C#N)c2ccccn2)cc1	21.2*	-9.7	-64.0	-58.3*	-15.3	69.6*	60.5*
CC(NC(=O)COc1cccnc1[N+](=O)[O-])c1ccc(F)cc1 (centres undefined)	30.4*	16.2	-23.5	-10.5	-5.9	2.7	-5.7
SMILES	HSP90 inh	Lipid droplet	HSF1 activator	HSF1 inh	NS3 helicase inh	HSP90 confirm	FLuc counter
CCCCn1c(N)c(N(CCC(C)C)C(=O)c2c(C)noc2C)c(=O)[nH]c1=O	x	x	2.0	-13.4	x	x	x
CN1CCN(C(=O)C2=C[C@@H](c3ccc(Br)cc3)C[C@@H](OCc3ccc(CO)cc3)O2)CC1	25.3*	-8.7	-6.5	-7.0	-17.8	-2.6	-4.0
O=C(CCn1c(=S)[nH]c2ccccc2c1=O)NCCc1ccccc1	58.9*	-17.6	16.2	-10.5	5.9	4.9	-5.3
O=C(NC(=O)c1ccccc1O)c1ccc2c(c1)CCO2	19.1*	-3.1	19.9	17.4	-1.5	24.3*	-2.5
O=C(Nc1ccc(CN2CCOCC2)cc1)c1cc2ccccn2n1	44.7*	11.5	-45.0	-36.1	8.2	61.5*	41.2*
O=C1CCN(Cc2ccccc2)CCN1CCOc1ccccc1	16.9*	-0.7	-3.3	1.6	9.8	13.3	21.0*
CNc1nc(-c2ccc3c(c2)CCN3C(=O)c2ccc(F)cc2)cs1	19.1*	9.3	x	x	-9.3	14.2	-23.2
CCCNC(=O)C(=O)NCC(c1ccc2c(c1)OCO2)N1CCN(c2ccc(F)cc2)CC1 (centres undefined)	3.1	2.0	-2.1	10.5	-9.5	x	x
O=C(Nc1ccc(NC(=O)c2ccccc2F)cn1)c1ccco1	28.2*	16.5	-6.3	-1.8	-1.2	51.8*	35.7*
COc1cccc(CNC(=O)CCC2CCCN(Cc3cc4ccccc4o3)C2)c1 (centres undefined)	5.9	-11.7	19.2	-0.2	-3.6	x	x
C=CCc1cc(Cl)ccc1OCCCn1ccnc1	-1.1	-2.4	5.1	-3.3	-7.2	x	x
Cc1nn(C)cc1C(C)NCc1c(C(=O)N2CCCCCCC2)nc2ccc(Cl)cn12 (centres undefined)	-1.2	-34.1	12.9	23.6	8.3	x	x
CCN(CC)CCC(=O)N1c2ccccc2CCc2ccc(NC(=O)OC)cc21	-1.2	2.6	-3.2	-1.7	4.3	x	x
CN(C)C1=NCCN1CCc1cccc(F)c1	-1.7	11.2	-7.5	0.0	4.8	x	x
CC(C)c1ccc(OCc2ccc(C(=O)N3CCCC3)o2)cc1	17.0*	8.0	48.0	28.1	11.1	24.4*	-15.0
CCN(CC)CCNC(=O)c1ccc2c(c1NCCO)C(=O)c1ccccc1C2=O	8.9	22.7	27.9	15.6	-10.2	x	x
COc1ccc(C(=O)Nc2ccccc2C(=O)N/N=C/c2cccc3ccccc23)cc1	35.0*	x	-76.3	-71.8*	0.0	79.7*	50.8*
CC(C)c1ccc2oc(-c3cc(N)ccc3O)nc2c1	45.6*	x	-43.7	-40.8	15.0	79.5*	79.0*
CCOC(=O)N1CCC(N2C(=O)c3ccccc3C2Nc2ccc3c(C)cc(=O)oc3c2)CC1 (centres undefined)	18.2*	18.2	2.7	3.9	2.5	2.1	-0.2
CCOC(=O)Nc1ccc2c(c1)N(C(=O)CCN(CC)CC)c1ccccc1CC2	26.4*	-23.1	-8.9	-4.5	-13.8	-0.9	-2.8
CCCSc1ccc(C(=O)Nc2ccc(Cl)cc2)cn1	2.1	-21.7	22.0	13.9	5.5	x	x
CC1(C)C2CCC(C2)C1(C)NC(=O)CN1CCOCC1 (centres undefined)	27.6*	x	x	x	-0.6	1.1	-3.9
O=C1CC(N2CCSCC2)C(=O)N1c1ccccc1 (centres undefined)	0.9	13.3	1.9	-5.0	5.7	x	x
Cc1cc(C(=O)CSc2nc3ccccc3[nH]2)c(C)n1CC1CCCO1 (centres undefined)	48.6*	x	-61.1	-53.9*	3.6	66.5*	67.0*

Screening data: PubChem BioAssay, several laboratories
